The test system of data set [1] is Rodentolepis nana. Put plainly: Anthelmintic activity against Hymenolepis nana infected in mouse assessed as reduction in worm burden at 10 mg/kg bid for 5 days relative to control. The format is functional. The method in brief:
(§1)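 Mice carried the tapeworm *H. nana* and were dosed at 300, 100, 50, 25, 10, 5 or 2.5 mg/kg. Activity was read as percent reduction in worm burden, and significance was tested by Mann-Whitney U test. The rest of the procedure follows an earlier publication.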

The subject of data set [2] is Rodentolepis nana. Description: Anthelmintic activity against Hymenolepis nana infected in mouse assessed as reduction in worm burden at 50 mg/kg bid for 5 days relative to control. The format is functional. Set-up: scale not given: the % may be the effect or the level left. A digest of the protocol:
as §1

The test system of data set [3] is Rodentolepis nana. Put plainly: Anthelmintic activity against Hymenolepis nana infected in mouse assessed as reduction in worm burden at 300 mg/kg bid for 5 days relative to control. The format is functional. Set-up: scale not given: the % may be the effect or the level left. A digest of the protocol: as §1
Data set [4] concerns Rodentolepis nana. Description: Anthelmintic activity against Hymenolepis nana infected in mouse assessed as reduction in worm burden at 100 mg/kg bid for 5 days relative to control. The format is functional. On the set-up: scale not given: the % may be the effect or the level left. The method in brief:
as §1

The subject of data set [5] is Rodentolepis nana. Put plainly: Anthelmintic activity against Hymenolepis nana infected in mouse assessed as reduction in worm burden at 25 mg/kg bid for 5 days relative to control. The format is functional. On the set-up: scale not given: the % may be the effect or the level left. A digest of the protocol:
as §1

The test system of data set [6] is Mus musculus. Description: Toxicity in mouse infected with Hymenolepis nana at 300 mg/kg bid for 5 days. On the set-up: dose 300 mg/kg. Conditions: in vivo, 120 h. The format is organism-based.
For data set [7], the system named is Canis familiaris. Put plainly: Toxicity in beagle dog assessed as emesis at 50 to 150 mg/kg, po. The format is organism-based, Canis lupus familiaris. On the set-up: dose 50-150 mg/kg, route oral. Conditions: in vivo. The method in brief: (§2)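 Beagles infected with *T. pisiformis*, aged from puppies to 2–3 years, received single oral doses of 50–150 mg/kg body weight. Readouts were worm clearance plus observation for emesis and other untoward clinical signs.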

For data set [8], the system named is Rodentolepis nana. Description: Anthelmintic activity against Hymenolepis nana infected in mouse assessed as reduction in worm burden at 5 mg/kg bid for 5 days relative to control. The format is functional. On the set-up: scale not given: the % may be the effect or the level left. The method in brief: as §1
Data set [9] concerns Syphacia obvelata. Description: Anthelmintic activity against Syphacia obvelata infected in mouse assessed as complete parasite clearance at 50 mg/kg bid for 5 days. Set-up: dose 50 mg/kg. The format is functional, organism-based.
The test system of data set [10] is Rodentolepis nana. Put plainly: Anthelmintic activity against Hymenolepis nana infected in mouse assessed as reduction in worm burden at 2.5 mg/kg bid for 5 days relative to control. The format is functional. Set-up: scale not given: the % may be the effect or the level left. A digest of the protocol: as §1
The test system of data set [11] is Canis familiaris. Description: Toxicity in beagle dog assessed as untoward clinical signs at 50 to 150 mg/kg, po. The format is organism-based, Canis lupus familiaris. On the set-up: dose 50-150 mg/kg, route oral. The settings on record: in vivo. The method in brief:
as §2

For data set [12], the system named is Moniezia. Description: Anthelmintic activity against Moniezia species infected in sheep assessed as complete parasite clearance at 50 mg/kg for 3 days administered as drench solution. On the set-up: dose 50 mg/kg. The format is functional, organism-based. A digest of the protocol: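 Sheep were naturally infected. Drug was mixed with water and sonified to a creamy consistency, then given as a drench. Animals were sacrificed 3 days after dosing and the intestines were examined for worms.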

The subject of data set [13] is Syphacia obvelata. Put plainly: Anthelmintic activity against Syphacia obvelata infected in mouse assessed as reduction in worm burden at 10 mg/kg bid for 5 days relative to control. The format is functional. Set-up: scale not given: the % may be the effect or the level left.
Data set [14] has as its system Taenia pisiformis. Put plainly: Anthelmintic activity against Taenia pisiformis infected in beagle dog assessed as complete parasite clearance at 50 to 150 mg/kg, po after 10 days. The format is functional, organism-based. The method in brief:
as §2

Data set [15] has as its system Taenia crassiceps. Put plainly: Anthelmintic activity against Taenia crassiceps infected in beagle dog assessed as complete parasite clearance at 100 mg/kg after 9 days. The format is functional, organism-based. Set-up: dose 100 mg/kg. The method in brief: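 Dogs received a recently isolated *T. crassiceps* strain as 40 cysts per dog, taken from mice and given perorally in gelatin capsules to young beagles. On day 37, drug was given in gelatin capsules, three dogs per test. Dogs were sacrificed 9 days after treatment, and intestinal scolices were counted as worms recovered at necropsy.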

The source made the active and inactive calls. The rule behind the calls is not given here.

In the case of `Cc1cc(O)c2c(ccc3nc(-c4ccccc4)[nH]c32)n1`, the outcome in data set [1] was inactive. Further, the Activity in data set [2] worked out at 94%; in data set [3], 100%; in data set [4] it was 93%; in [5], 77%.

In the case of `Cc1cc(O)c2c(ccc3nc(-c4ccccc4Cl)[nH]c32)n1`, the values for the Activity in data set [2], in data set [3] and in data set [4] were 75%, 100% and 100%, respectively. Moreover, the result in [5] was inactive.

In the case of `Cc1ccc(-c2nc3ccc4nc(C)cc(O)c4c3[nH]2)cc1`, the Activity in data set [3] is 70%. Moreover, in data set [4], the result was inactive.

`Cc1nc2ccc3nc(-c4ccccc4)[nH]c3c2c(O)c1C`: the Activity in data set [2] turned out to be 94%; in [3], 100%; in [4], 100%. For the same molecule, the result in [5] was inactive.

In the case of `CCCCCCOc1ccc(C(=N)N(CCCC)CCCC)c2ccccc12` [BUNAMIDINE], the result in [1] was inactive. Also, the Activity was 59% in data set [2], “Toxic” in data set [6], 100% in data set [4] and 30% in [5].

Regarding `Oc1cc(-c2ccccc2)nc2ccc3nc(-c4ccccc4)[nH]c3c12`, the Activity came to 82% in data set [2], 100% in [3] and 100% in data set [4]. Moreover, the outcome in data set [5] was inactive.

Take `Cc1cc(O)c2c(ccc3nc(-c4ccco4)[nH]c32)n1` [FURODAZOLE]: the Activity is given as 75% in data set [1]; “Toxic” in [7]; 57% in data set [8]; 100% in [2]; 35% in [10]; “Toxic” in data set [11]. Besides, the Activity was 100% in [3], 100% in [4], 68% in data set [13] and 100% in data set [5]. In addition, the result in data set [9], in data set [12], in [14] and in [15] was Active.

For the molecule `Oc1c2c(nc3ccc4nc(-c5ccccc5)[nH]c4c13)CCC2`, the Activity amounted to 41% in [2], 100% in [3] and 100% in data set [4]. For the same molecule, the outcome in [5] was inactive.

Source of the values: ChEMBL document CHEMBL3244405, “Imidazo[4,5-f]quinolines. 4. Synthesis and anthelmintic activity of a series of imidazo[4,5-f]quinolin-9-ols” (J Med Chem, 1978).
